Key:
[1] = biological target: T1, Type-1 angiotensin II receptor B (Rattus norvegicus, UniProt P29089); assay: Inhibition of [125I]angiotensin-II binding to the angiotensin II receptor type 1 in rat uterine membranes; format: cell membranes, Membrane
T1 sequence (P29089 whole entry): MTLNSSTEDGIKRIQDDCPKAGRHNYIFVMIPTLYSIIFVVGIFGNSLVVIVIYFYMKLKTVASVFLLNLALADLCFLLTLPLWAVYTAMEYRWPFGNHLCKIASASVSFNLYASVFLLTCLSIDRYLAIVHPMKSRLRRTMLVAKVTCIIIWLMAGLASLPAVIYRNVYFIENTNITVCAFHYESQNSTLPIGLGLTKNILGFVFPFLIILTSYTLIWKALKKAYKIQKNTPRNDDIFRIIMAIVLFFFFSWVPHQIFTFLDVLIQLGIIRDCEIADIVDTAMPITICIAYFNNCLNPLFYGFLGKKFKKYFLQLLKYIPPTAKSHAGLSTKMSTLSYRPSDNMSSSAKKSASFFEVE

[2] = biological target: Angiotensin II receptor (Oryctolagus cuniculus); assay: Antagonism of angiotensin-II mediated contraction of rabbit aortic rings expressed as pA2 (in vitro)
Rattus norvegicus = assay: In vivo inhibition of pressor response to AII in rats following intragastric administration; format: functional; details: po, read-out: ID50 (the source's name)
Summary of the method: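 Male Sprague-Dawley rats anesthetized with methohexital 30 mg/kg ip. Femoral artery and vein catheterized, restrained, and allowed 3 h recovery. Arterial pressure recorded continuously, 1 h baseline, then AII infused at 50 ng/kg/min iv. Compound given intragastrically at 1-10 mg/kg. Change in mean arterial pressure compared at time points before and after dosing.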

| IC50 [1] | pA2 [2] | SMILES | ED50 (Rattus norvegicus) |
| --- | --- | --- | --- |
| 12 nM | 8 | CCCCc1nn(CCCCC(=O)O)c(=O)n1Cc1ccc(-c2ccccc2-c2nn[nH]n2)cc1 | – |
| 25 nM | 8.1 | CCCCc1nn(CC(=O)C23C[C@H]4C[C@@H](C2)C[C@@H](C3)C4)c(=O)n1Cc1ccc(-c2ccccc2-c2nn[nH]n2)cc1 | – |
| 15 nM | – | CCCCc1nn(CC(OCC)c2ccccc2)c(=O)n1Cc1ccc(-c2ccccc2-c2nn[nH]n2)cc1 (stereo not given) | – |
| 12 nM | 7.8 | CCCCc1nn(CC(OC)c2ccccc2)c(=O)n1Cc1ccc(-c2ccccc2-c2nn[nH]n2)cc1 (stereo not given) | – |
| 3.6 nM | 8.3 | CCCCc1nn(CC(O)c2ccccc2)c(=O)n1Cc1ccc(-c2ccccc2-c2nn[nH]n2)cc1 (stereo not given) | – |
| 22 nM | 8.1 | CCCCc1nn(CC(O)c2cc(OC)ccc2OC)c(=O)n1Cc1ccc(-c2ccccc2-c2nn[nH]n2)cc1 (stereo not given) | – |
| 5800 nM | – | CCCCc1nn(C(Cc2ccccc2)C(=O)c2ccccc2)c(=O)n1Cc1ccc(-c2ccccc2-c2nn[nH]n2)cc1 (stereo not given) | – |
| 18 nM | 7.9 | CCCCc1nn(CCC2CCCCC2)c(=O)n1Cc1ccc(-c2ccccc2-c2nn[nH]n2)cc1 | – |
| 16 nM | 7.1 | CCCCc1nn(CC(=O)OC(C)(C)C)c(=O)n1Cc1ccc(-c2ccccc2-c2nn[nH]n2)cc1 | – |
| 30 nM | – | CCCCc1nn(CC(OCC(=O)O)c2ccccc2)c(=O)n1Cc1ccc(-c2ccccc2-c2nn[nH]n2)cc1 (stereo not given) | – |
| 45 nM | 8.1 | CCCCc1nn(CC(OCCC)c2ccccc2)c(=O)n1Cc1ccc(-c2ccccc2-c2nn[nH]n2)cc1 (stereo not given) | – |
| 36 nM | 7.8 | CCCCc1nn(C(CC(=O)OCC)C(=O)c2ccccc2)c(=O)n1Cc1ccc(-c2ccccc2-c2nn[nH]n2)cc1 (stereo not given) | – |
| 18 nM | 8 | CCCCc1nn(CCCc2ccccc2)c(=O)n1Cc1ccc(-c2ccccc2-c2nn[nH]n2)cc1 | – |
| 3.1 nM | 9.8 | CCCCc1nn(CCc2ccccc2)c(=O)n1Cc1ccc(-c2ccccc2-c2nn[nH]n2)cc1 | – |
| 21 nM | 8 | CCCCc1nn(CC(=O)c2cc(OC)ccc2OC)c(=O)n1Cc1ccc(-c2ccccc2-c2nn[nH]n2)cc1 | – |
| 16 nM | 8.1 | CCCCc1nn(Cc2ccccc2)c(=O)n1Cc1ccc(-c2ccccc2-c2nn[nH]n2)cc1 | – |
| 280 nM | 7.7 | CCCCc1nn(CC(OCc2ccccc2)c2ccccc2)c(=O)n1Cc1ccc(-c2ccccc2-c2nn[nH]n2)cc1 (stereo not given) | – |
| 290 nM | – | CCCCc1nn(C/C=C/c2ccccc2)c(=O)n1Cc1ccc(-c2ccccc2-c2nn[nH]n2)cc1 | – |
| 4.4 nM | – | CCCCc1nn(CCCCC(=O)OC)c(=O)n1Cc1ccc(-c2ccccc2-c2nn[nH]n2)cc1 | – |
| 180 nM | 8.3 | CCCCc1nn(CC(OCC(=O)OCC)c2ccccc2)c(=O)n1Cc1ccc(-c2ccccc2-c2nn[nH]n2)cc1 (stereo not given) | – |

| IC50 [1] | pA2 [2] | SMILES | ED50 (Rattus norvegicus) |
| --- | --- | --- | --- |
| 9 nM | 7.8 | CCCCc1nn(CC(=O)OCC)c(=O)n1Cc1ccc(-c2ccccc2-c2nn[nH]n2)cc1 | – |
| 170 nM | 8.5 | CCCCCCCCn1nc(CCCC)n(Cc2ccc(-c3ccccc3-c3nn[nH]n3)cc2)c1=O | – |
| 91 nM | 7.8 | CCCCc1nn(CC(=O)O)c(=O)n1Cc1ccc(-c2ccccc2-c2nn[nH]n2)cc1 | – |
| 9.8 nM | 7.6 | CCCCc1nn(CCCCCC(=O)OCC)c(=O)n1Cc1ccc(-c2ccccc2-c2nn[nH]n2)cc1 | – |
| 17 nM | 8.7 | CCCCc1nn(CCCCCC(=O)O)c(=O)n1Cc1ccc(-c2ccccc2-c2nn[nH]n2)cc1 | – |
| 8.7 nM | 8.9 | CCCCCCn1nc(CCCC)n(Cc2ccc(-c3ccccc3-c3nn[nH]n3)cc2)c1=O | – |
| 101 nM | 7 | CCCCc1nn(CCCC)c(=O)n1Cc1ccc(-c2ccccc2C(=O)O)cc1 | – |
| 43 nM | 7.7 | CCCCc1nn(C(C)(C)C(=O)c2ccccc2)c(=O)n1Cc1ccc(-c2ccccc2-c2nn[nH]n2)cc1 | – |
| 42 nM | 7.1 | CCCCc1nnc(O)n1Cc1ccc(-c2ccccc2-c2nn[nH]n2)cc1 | – |
| 5.6 nM | 9 | CCCCCn1nc(CCCC)n(Cc2ccc(-c3ccccc3-c3nn[nH]n3)cc2)c1=O | – |
| 1500 nM | 5.5 | CCCCc1nnc(O)n1Cc1ccc(-c2ccccc2C(=O)O)cc1 | – |
| 35 nM | 7.9 | CCCCc1nn(CCC(C)CC(C)(C)C)c(=O)n1Cc1ccc(-c2ccccc2-c2nn[nH]n2)cc1 (stereo not given) | – |
| 15 nM | 8.2 | CCCCc1nn(CCC)c(=O)n1Cc1ccc(-c2ccccc2-c2nn[nH]n2)cc1 | – |
| 280 nM | 6.5 | CCCCc1nn(Cc2ccc3ccccc3c2)c(=O)n1Cc1ccc(-c2ccccc2-c2nn[nH]n2)cc1 | – |
| 15 nM | – | CCCCc1nn(CC2CC2)c(=O)n1Cc1ccc(-c2ccccc2-c2nn[nH]n2)cc1 | – |
| 5.1 nM | – | CCCCc1nn(CCCC)c(=O)n1Cc1ccc(-c2ccccc2-c2nnn[nH]2)cc1 | 2.1 mg/kg |
| 7.9 nM | – | CCCCc1nn(CC(=O)c2ccccc2)c(=O)n1Cc1ccc(-c2ccccc2-c2nn[nH]n2)cc1 | – |
| 10 nM | 8.7 | CCCCc1nn(C(C)CC)c(=O)n1Cc1ccc(-c2ccccc2-c2nn[nH]n2)cc1 (stereo not given) | – |
| 20 nM | – | CCCCc1nn(C(C)C)c(=O)n1Cc1ccc(-c2ccccc2-c2nnn[nH]2)cc1 | – |

Source: ChEMBL document CHEMBL1126749, “Synthesis and structure-activity relationships of nonpeptide, potent triazolone-based angiotensin II receptor antagonists” (J Med Chem, 1993)
